Assay results reported in ChEMBL document CHEMBL1138564, “Microwave-induced synthesis and anti-microbial activities of 7,10,11,12-tetrahydrobenzo[c]acridin-8(9H)-one derivatives” (2009).

Columns and labels:
Bacillus subtilis = test: Antimicrobial activity against Bacillus subtilis NCIM 2063 at 5 ug/disk after 24 hrs by disk diffusion method; assay type: functional; conditions: NCIM 2063, 24 h, read-out: DIZ
Procedure, shortened: (§1)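 Disc diffusion on Mueller–Hinton agar. 100 µl of bacterial suspension at 10⁸ CFU/ml is spread on the plate. Discs carry test compounds at two loadings, dissolved in DMSO; DMSO alone serves as negative control. Ofloxacin disc is the positive reference. Plates are incubated at 37 °C for 24 h, and the inhibition zone diameter is measured.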

Bacillus cereus = test: Antimicrobial activity against Bacillus cereus NCIM 2155 at 5 ug/disk after 24 hrs by disk diffusion method; assay type: functional; conditions: NCIM 2155, 24 h, read-out: DIZ; procedure, shortened: as §1
Aliivibrio fischeri = test: Antimicrobial activity against Vibrio fischeri NCIM 2154 at 5 ug/disk after 24 hrs by disk diffusion method; assay type: functional; conditions: NCIM 2154, 24 h, read-out: DIZ
Procedure, shortened: (§2)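 Reference disc of ofloxacin at 5 µg/disc, used to check the sensitivity of each bacterial strain. 100 µl of inoculum at 10⁸ CFU/ml was spread on Mueller–Hinton agar and incubated at 37 °C for 24 h. The read-out was inhibition zone diameter.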

Salmonella typhimurium = test: Antimicrobial activity against Salmonella Typhimurium NCIM 2501 at 5 ug/disk after 24 hrs by disk diffusion method; assay type: functional, Salmonella enterica subsp. enterica serovar Typhimurium; conditions: Salmonella enterica, NCIM 2501, 24 h; read-out: DIZ; procedure, shortened: as §2
[1] = tested on: Rhodococcus corynebacterioides; test: Antimicrobial activity against Corynebacterium rubrum NCIM 2252 at 5 ug/disk after 24 hrs by disk diffusion method; assay type: functional; conditions: Rhodococcoides corynebacterioides, NCIM 2252, 24 h; read-out: DIZ; procedure, shortened: as §1
Staphylococcus = test: Antimicrobial activity against Staphylococcus albus NCIM 2178 at 5 ug/disk after 24 hrs by disk diffusion method; assay type: functional; conditions: NCIM 2178, 24 h, read-out: DIZ; procedure, shortened: as §2
Proteus vulgaris = test: Antimicrobial activity against Proteus vulgaris NCIM 2027 at 5 ug/disk after 24 hrs by disk diffusion method; assay type: functional; conditions: NCIM 2027, 24 h, read-out: DIZ; procedure, shortened: as §1
Klebsiella aerogenes = test: Antimicrobial activity against Klebsiella aerogenes NCIM 2239 at 5 ug/disk after 24 hrs by disk diffusion method; assay type: functional; conditions: NCIM 2239, 24 h, read-out: DIZ; procedure, shortened: as §1
Pseudomonas aeruginosa = test: Antimicrobial activity against Pseudomonas aeruginosa NCIM 2200 at 5 ug/disk after 24 hrs by disk diffusion method; assay type: functional; conditions: NCIM 2200, 24 h, read-out: DIZ; procedure, shortened: as §2
Escherichia coli = test: Antimicrobial activity against Escherichia coli NCIM 2065 at 5 ug/disk after 24 hrs by disk diffusion method; assay type: functional; conditions: NCIM 2065, 24 h, read-out: DIZ; procedure, shortened: as §1

`CC1COc2c(N3CCN(C)CC3)c(F)cc3c(=O)c(C(=O)O)cn1c23` (stereo not given) [OFLOXACIN] showed a zone of inhibition at 5 µg/disc (Bacillus subtilis) of 24 mm, a zone of inhibition at 5 µg/disc (Bacillus cereus) of 19 mm and a zone of inhibition at 5 µg/disc (Aliivibrio fischeri) of 27 mm. For the same compound, the zone of inhibition at 5 µg/disc (Salmonella typhimurium) was 21 mm, the zone of inhibition at 5 µg/disc [1] was 25 mm and the zone of inhibition at 5 µg/disc (Staphylococcus) was 21 mm. For the same compound, the zone of inhibition at 5 µg/disc (Proteus vulgaris) was 19 mm, the zone of inhibition at 5 µg/disc (Klebsiella aerogenes) was 24 mm and the zone of inhibition at 5 µg/disc (Pseudomonas aeruginosa) was 22 mm. For the same compound, the zone of inhibition at 5 µg/disc (Escherichia coli) was 23 mm.
